Bioassay records deposited in PubChem BioAssay by Johns Hopkins Ion Channel Center.
In the library only some 3.7% were active in any assay of this set; here they are far more common.
hERG rescue – shields human hERG channel from block by proarrhythmic agents; activation (rescue from dofetilide block), less the hit threshold, % at 10 µM; 310,000 compounds, 0.51% hits; CHO-hERG, FluxOR thallium flux, dofetilide IC70 present; AID 1511; Q12809;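 active = activation above the mean of controls blocked by dofetilide plus 5 SD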;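 also: thallium influx through hERG after potassium depolarization seen as dye fluorescence rise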
Target sequence (Q12809 whole entry, looked up): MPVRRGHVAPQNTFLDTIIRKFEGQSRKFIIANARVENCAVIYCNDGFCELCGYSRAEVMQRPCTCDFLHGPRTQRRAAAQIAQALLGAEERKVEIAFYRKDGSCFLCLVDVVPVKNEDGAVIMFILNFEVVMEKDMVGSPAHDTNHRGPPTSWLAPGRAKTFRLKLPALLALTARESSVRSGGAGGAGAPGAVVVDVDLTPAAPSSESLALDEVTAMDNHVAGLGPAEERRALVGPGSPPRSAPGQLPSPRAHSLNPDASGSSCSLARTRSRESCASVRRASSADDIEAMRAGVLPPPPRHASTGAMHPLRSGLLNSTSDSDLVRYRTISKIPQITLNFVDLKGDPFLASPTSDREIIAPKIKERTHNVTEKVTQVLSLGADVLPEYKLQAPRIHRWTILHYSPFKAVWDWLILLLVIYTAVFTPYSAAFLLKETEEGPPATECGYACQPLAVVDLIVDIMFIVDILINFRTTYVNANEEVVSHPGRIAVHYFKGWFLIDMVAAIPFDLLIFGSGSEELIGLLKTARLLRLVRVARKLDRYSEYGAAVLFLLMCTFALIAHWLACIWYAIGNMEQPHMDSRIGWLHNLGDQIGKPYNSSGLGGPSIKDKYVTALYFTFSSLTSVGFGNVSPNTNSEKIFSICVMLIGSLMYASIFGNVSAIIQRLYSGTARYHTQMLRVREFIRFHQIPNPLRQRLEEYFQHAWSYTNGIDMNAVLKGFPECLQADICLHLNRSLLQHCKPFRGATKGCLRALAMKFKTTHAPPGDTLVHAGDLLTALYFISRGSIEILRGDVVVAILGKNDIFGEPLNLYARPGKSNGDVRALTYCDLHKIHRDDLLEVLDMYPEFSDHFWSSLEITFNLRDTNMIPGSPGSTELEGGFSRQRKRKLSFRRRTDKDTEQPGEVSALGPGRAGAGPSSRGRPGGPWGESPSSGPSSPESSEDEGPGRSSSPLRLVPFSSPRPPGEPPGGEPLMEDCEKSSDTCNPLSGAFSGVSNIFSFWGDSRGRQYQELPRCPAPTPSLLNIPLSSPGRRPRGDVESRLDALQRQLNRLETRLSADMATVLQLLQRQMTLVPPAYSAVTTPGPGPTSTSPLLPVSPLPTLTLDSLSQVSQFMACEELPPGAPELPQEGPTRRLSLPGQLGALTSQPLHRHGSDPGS
KCNK3 inh – human KCNK3 channel inhibition, primary screen | O14649 | CHO-KCNK3 thallium flux, FluxOR fluorescence; hits give low values | B-score at 10 µM | 340,000 compounds, 0.84% hits | AID 602410;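 active = B-score under library mean minus 4 SD, starting fluorescence ratio at most library mean plus 5 SD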;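 also: more negative B-score means stronger inhibition of thallium flux through KCNK3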
KCNK9 block – blocks the human KCNK9 two-pore domain potassium channel; AID 488922; Q9NPC2; HEK293 KCNK9, FluxOR thallium flux fluorescence; hits give low values; B-score at 10 µM; 310,000 compounds, 1.2% hits;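 active = ratio B-score over 3 SD below the library mean, with starting fluorescence within 5 SD of its mean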;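 also: negative B-score means less thallium flux so channel inhibition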
KCNQ1 inh – inhibitors of human KCNQ1 potassium channel | CHO-K1 KCNQ1, FluxOR thallium flux fluorescence; hits give high values | B-score at 10 µM | 310,000 compounds, 1.3% hits | AID 2642;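 active = compounds whose thallium flux B-score, printed positive for inhibition, exceeds three library SD while starting fluorescence stays within three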;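 also: channel opened by potassium depolarization with thallium stimulus after 20 min compound exposure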
Kir21 block – Kir2.1 (mouse) channel inhibition; HEK293-Kir2.1, FluxOR thallium flux fluorescence; hits give low values; P35561; B-score at 10 µM; AID 1672; 310,000 compounds, 0.85% hits;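 active = fluorescence ratio B-score at or below minus 3 SD of library scores, with starting-brightness B-score within 2 SD, cut at about -4.2 in these data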;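 also: channel flux triggered by added potassium and thallium sulfate stimulus; B-score of peak minus minimum fluorescence over baseline after thallium stimulus; more negative B-score means stronger Kir2.1 block with less thallium influx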
KCNQ1 pot – potentiators or activators of human KCNQ1 potassium channel. P51787. CHO-K1 KCNQ1, thallium flux FluxOR fluorescence; hits give high values. B-score at 10 µM. 310,000 compounds, 0.35% hits. AID 2648;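 active = fluorescence ratio B-score, a plate-corrected score, at least three library SD, with initial intensity B-score within 5 SD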
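assay system = CHO-K1 cells stably expressing KCNQ1 | medium = assay buffer, equal DMSO in all wells | timing = 37 °C overnight plating, 90-min dark dye load, 20-min compound pretreatment | measured by = kinetic FluxOR thallium fluorescence, 10-s 1-Hz baseline, 110-s post-stimulus read | measure = fluorescence change relative to baseline, converted to B score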
* = called active by the depositor; i = inactive; x = no result shown.

SMILES | hERG rescue | KCNK3 inh | KCNK9 block | KCNQ1 inh | Kir21 block | KCNQ1 pot
C=CCOC(=O)/C(=C\c1cccc2ccccc12)NC(=O)c1ccccc1 | -6 | i | i | i | 1.1 | i
Cc1cccc(CN2CCCC(C(=O)Nc3ccccc3Oc3cccnc3)C2)c1 (centres undefined) | -3 | i | i | i | -5.5* | i
O=C1C=C(O)C(n2cncn2)C(c2ccc(F)cc2)C1 (centres undefined) | 5.2* | i | i | i | 0.91 | i
CC1(C)CC(=O)C(N=Nc2cc3c(cc2[N+](=O)[O-])OCCO3)=C(O)C1 | -18 | i | i | i | 0.83 | i
Cc1c(C(=O)N(Cc2ccco2)Cc2cccs2)oc2ccccc12 | x | i | x | x | x | x
CCCCn1nc(C(=O)Nc2ccccc2N2CCCC2)c2ccccc2c1=O | x | -8.7* | x | x | x | x
Cc1ccc(Cn2c(SCC(=O)NCC3CCCO3)nc3c2c(=O)n(C)c(=O)n3C)cc1 (centres undefined) | -3 | i | i | i | 0.75 | i
CC(C)(C)c1cc(-c2n[nH]c(=S)n2-c2ccccc2F)n[nH]1 | 9.1* | i | i | i | 0.37 | i
S=C(N/N=C/c1ccccc1)N1CCOCC1 | -1 | i | i | i | -0.74 | i
CC1CCN(c2nc(Cl)nc(Nc3ccc([N+](=O)[O-])cc3)n2)CC1 | -5 | i | i | 8* | -0.3 | i
C#CCCOC(=O)Nc1ccccc1 | -3 | i | i | i | 0.82 | i
CCc1ccc(NC(=O)CCc2nc3ccccc3[nH]2)cc1 | -11 | i | i | i | 0.36 | i
CC(C)(C)c1ccc(C(=O)NC(=S)N2CCCCCC2)cc1 | 8.4* | i | i | i | 1.7 | 22*
CCCCN(CC)C(=O)c1cc2cc3ccc(OC)cc3nc2o1 | -10 | i | -6.7* | i | 3 | i
c1cncc(-c2nn[nH]n2)c1 | 7.5* | i | i | i | -0.16 | i
CCOc1cc(CNCc2cccs2)cc(Br)c1OCC | -9 | i | i | i | -5.6* | i
O=C(NC(=S)Nc1nc(-c2ccc(Br)cc2)cs1)c1ccco1 | 6.3* | i | i | i | 0.04 | i
CCCCCc1cc(=O)oc2c(C(CCN3CCCCC3)c3ccc(OC)cc3)c(OC)cc(OC)c12 (centres undefined) | -26 | i | i | 7* | -1.5 | i
Cc1ccc2c(c1)c(-c1ccccc1)nc1nnnn12 | 6.0* | i | i | i | -0.52 | i
O=C(NCc1ccc(-c2nc3ccccc3s2)cc1)c1ccco1 | -7 | i | i | i | 0.5 | i
O=C(NC(=S)N1CCCCCC1)c1ccc(Cl)cc1Cl | 7.0* | i | i | i | -0.68 | 21*
COc1cccc(-n2ccnc2SCC(=O)N2CCCc3ccccc32)c1 | -7 | i | i | i | -7.5* | i
COc1ccc(CC(=O)OCC(=O)Nc2ncc(Cl)c(C)c2Cl)cc1 | x | i | x | x | x | x
CN1CCN(C(=O)NCC23CC4CC(CC(C4)C2)C3)CC1 | -14 | i | i | i | -0.94 | i
Cc1cccc(C(=O)Nc2sc(C)c(-c3ccccc3)c2C#N)c1 | -5 | i | i | 6* | 2 | i
SMILES | hERG rescue | KCNK3 inh | KCNK9 block | KCNQ1 inh | Kir21 block | KCNQ1 pot
COc1ccc(OCCSc2ncccn2)cc1 | -7 | i | i | i | -0.8 | i
CN(C)S(=O)(=O)c1ccc(Cl)c(NC(=O)CSc2nc3ccccc3c(=O)n2CCCN2CCOCC2)c1 | -13 | i | i | i | 0.56 | i
CC(CCc1ccccc1)NC(=O)c1ccc(NC(=O)c2cccc(Br)c2)cc1 (centres undefined) | -2 | i | -7.4* | i | 1.2 | i
Cc1ccc(-c2cc(C(=O)Nc3cc(C)on3)c3ccccc3n2)cc1 | 0 | i | i | i | 0.31 | i
COc1ccc(Nc2nc(NCC3CCCO3)c3ccccc3n2)c(OC)c1 (centres undefined) | -11 | i | i | i | -9.9* | i
O=C(Oc1ccc(=O)n(-c2ccccc2)n1)c1ccc(Cl)cc1 | -16 | i | i | i | -4.3* | i
